pIC50: −log10 of the molar value.
How the values were obtained:
[1] = Solubility in water; format: physicochemical; details: read-out: S
[2] = tested on: B16; assay: Concentration required to inhibit the proliferation of B16 melanoma cells was determined; format: functional, cell-based; details: Mus musculus
[3] = tested on: B16; assay: Percentage change in cell number of B16 melanoma cells treated with 10e-5 M dose; format: functional, Mus musculus
Method in brief: (§1)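 B16 melanoma cells exposed to 10⁻⁵ or 10⁻⁶ M compound for 8 h, then rinsed three times with fresh medium. Cells then grown in drug-free medium for 48 h and counted. Result given as percent change relative to the cell number at time zero. Controls are the average of three experiments.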

[4] = tested on: B16; assay: Percentage change in cell number of B16 melanoma cells treated with 10e-6 M dose; format: functional, Mus musculus; method in brief: as §1
[5] = tested on: B16; assay: Relative effect on B16 melanoma cell proliferation was determined [IC50 (taxol)/IC50 (derivative)]; format: functional, Mus musculus
[6] = organism: Bos taurus; assay: Relative effect on microtubular assembly (Tubulin polymerized by derivative/tubulin polymerized by taxol); format: functional
Method in brief: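 Bovine brain tubulin, purified from microtubule-associated proteins by phosphocellulose chromatography, used at 10 μM. Turbidity followed at 350 nm. Polymer pelleted at 200000g, 37 °C, 4 min, depolymerized on ice, and protein measured by Bradford.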

[7] = tested on: Mus musculus; assay: Initial average tumor weight was measured in mice induced with human mammary carcinoma at a dose of 30 mg/kg; format: functional
Method in brief: (§2)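 MX-1 human mammary carcinoma xenograft implanted under the renal capsule in mice. Study run at the National Cancer Institute following NIH Publication No. 84-2635. Tumor weights recorded at the start and at the end. Survivors counted after 11 days. %T/C = (Δ tumor weight treated/Δ tumor weight control) × 100 where the tumor grows, and (Δ tumor weight treated/initial control tumor weight) × 100 where it regresses.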

[8] = tested on: Mus musculus; assay: Initial average tumor weight was measured in mice induced with human mammary carcinoma at a dose of 5.9 mg/Kg; format: functional; method in brief: as §2
[9] = tested on: Mus musculus; assay: Initial average tumor weight was measured in mice induced with human mammary carcinoma at a dose of 8.9 mg/Kg; format: functional; method in brief: as §2
[10] = tested on: Mus musculus; assay: Initial average tumor weight was measured in mice induced with human mammary carcinoma at a dose of 20 mg/Kg; format: functional; method in brief: as §2
[11] = tested on: Mus musculus; assay: Initial average tumor weight was measured in mice induced with human mammary carcinoma at a dose of 13 mg/Kg; format: functional; method in brief: as §2
[12] = tested on: Mus musculus; assay: Number of survivors after 11 days at a dose of 13 mg/Kg tested in 6 mice; format: functional
Method in brief: (§3)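 MX-1 human mammary carcinoma xenograft implanted under the renal capsule of mice. The study was run at the National Cancer Institute following the procedures of NIH Publication No. 84-2635. Average tumor weight was recorded at the start and end of treatment, and survivors were counted after 11 days. Dosed groups were compared with an untreated control group.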

[13] = tested on: Mus musculus; assay: Number of survivors after 11 days at a dose of 20 mg/Kg tested in 6 mice; format: functional; method in brief: as §3
[14] = tested on: Mus musculus; assay: Number of survivors after 11 days at a dose of 30 mg/kg tested in 6 mice; format: functional; method in brief: as §3
[15] = tested on: Mus musculus; assay: Tumor growth or regression measured as Percent treated by control at a dose of 8.9 mg/kg to mice with MX-1 xenograft; format: functional
Method in brief: (§4)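 Subrenal capsule human mammary carcinoma (MX-1) xenograft in mice, run at the National Cancer Institute by NIH Publication No. 84-2635 procedures. Initial and final average tumor weights recorded, with survivors counted after 11 days. %T/C is (Δ tumor weight treated/Δ tumor weight controls)×100 for growing tumors. For regressing tumors it is (Δ tumor weight treated/initial control tumor weight)×100.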

[16] = tested on: Mus musculus; assay: Tumor growth or regression measured as Percent treated by control at a dose of 20 mg/Kg to mice with MX-1 xenograft; CR refers to complete remission or when the tumor is no longer detectable; format: functional, organism-based; method in brief: as §2
[17] = tested on: Mus musculus; assay: Tumor growth or regression measured as Percent treated by control at a dose of 30 mg/Kg to mice with MX-1 xenograft; Tox refers to toxicity or when < 65% of the animals survive the test; format: functional, organism-based; method in brief: as §2
[18] = tested on: Mus musculus; assay: Tumor growth or regression measured as Percent treated by control at a dose of 5.9 mg/Kg to mice with MX-1 xenograft; format: functional; method in brief: as §4
[19] = tested on: Mus musculus; assay: Tumor growth or regression measured as Percent treated by control at a dose of 13 mg/Kg to mice with MX-1 xenograft; CR refers to complete remission or when the tumor is no longer detectable; format: functional, organism-based; method in brief: as §2
[20] = tested on: Mus musculus; assay: Number of survivors after 11 days at a dose of 5.9 mg/Kg tested in 6 mice; format: functional; method in brief: as §3
[21] = tested on: Mus musculus; assay: Number of survivors after 11 days at a dose of 8.9 mg/Kg tested in 6 mice; format: functional; method in brief: as §3
[22] = tested on: Mus musculus; assay: Final average tumor weight was measured in mice induced with human mammary carcinoma at a dose of 20 mg/Kg; format: functional; method in brief: as §2
[23] = tested on: Mus musculus; assay: Final average tumor weight was measured in mice induced with human mammary carcinoma at a dose of 30 mg/kg; format: functional; method in brief: as §2
[24] = tested on: Mus musculus; assay: Final average tumor weight was measured in mice induced with human mammary carcinoma at a dose of 5.9 mg/Kg; format: functional; method in brief: as §2
[25] = tested on: Mus musculus; assay: Antitumor activity of taxoland the derivative against mammary carcinoma xenograft in mice; format: functional; method in brief: as §2
[26] = tested on: Mus musculus; assay: Final average tumor weight was measured in mice induced with human mammary carcinoma at a dose of 8.9 mg/Kg; format: functional; method in brief: as §2
[27] = tested on: Mus musculus; assay: final average tumor weight was measured in mice induced with human mammary carcinoma at a dose of 13 mg/Kg; format: functional; method in brief: as §4

Q: For `CC(=O)O[C@H]1C(=O)[C@@]2(C)[C@H]([C@H](OC(=O)c3ccccc3)[C@]3(O)C[C@H](OC(=O)[C@H](OC(=O)CN(C)C)[C@@H](NC(=O)c4ccccc4)c4ccccc4)C(C)=C1C3(C)C)[C@]1(OC(C)=O)CO[C@@H]1C[C@@H]2O.CS(=O)(=O)O`, which solubility [1] is on record?
A: 4.83 mM

Q: What about the pIC50 [2] of the same compound?
A: 7.68

Q: And the “Change in cell number” value [3]?
A: 84%

Q: And the “Change in cell number” value [4]?
A: 261%

Q: And the Relative effect [5]?
A: 0.9

Q: And the Relative effect [6]?
A: 0.25

Q: And the “Initial average tumor weight” value [7]?
A: 0.68 mg

Q: What about the “Initial average tumor weight” value [8] of the same compound?
A: 0.61 mg

Q: And the “Initial average tumor weight” value [9]?
A: 0.77 mg

Q: And the “Initial average tumor weight” value [10]?
A: 0.56 mg

Q: What about the “Initial average tumor weight” value [11] of the same compound?
A: 0.64 mg

Q: And the No. of survivors [12]?
A: 4

Q: And the No. of survivors [13]?
A: 4

Q: And the No. of survivors [14]?
A: 1

Q: What about the T/C [15] of the same compound?
A: -53%

Q: And the T/C [16]?
A: Complete remission

Q: And the T/C [17]?
A: Toxic

Q: What about the T/C [18] of the same compound?
A: -78%

Q: What about the T/C [19] of the same compound?
A: Complete remission

Q: What about the No. of survivors [20] of the same compound?
A: 6

Q: What about the No. of survivors [21] of the same compound?
A: 5

Q: What about the “Final average tumor weight” value [22] of the same compound?
A: 0 mg

Q: And the “Final average tumor weight” value [23]?
A: 0 mg

Q: What about the “Final average tumor weight” value [24] of the same compound?
A: 0.13 mg

Q: And the Relative antitumor activity [25]?
A: 2

Q: And the “Final average tumor weight” value [26]?
A: 0.36 mg

Q: And the “Final average tumor weight” value [27]?
A: 0 mg

From ChEMBL document CHEMBL1126013, “Synthesis and evaluation of some water-soluble prodrugs and derivatives of taxol with antitumor activity” (J Med Chem, 1992)
